# From publication PMC7717452 (Journal of Enzyme Inhibition and Medicinal Chemistry, 2020)
# Values joined by “and” are separate entries in the source; they are usually repeats but may differ in a detail not shown here. Identical values can stand only once.
# Columns and labels:
# LiTryS [1] = target: T1, LiTryS (Leishmania infantum, UniProt A4I2Z3); conditions: read-out: Ki, nucleotide-binding site of the enzyme; ADP; cited from earlier work
# T1 sequence (A4I2Z3 1-652): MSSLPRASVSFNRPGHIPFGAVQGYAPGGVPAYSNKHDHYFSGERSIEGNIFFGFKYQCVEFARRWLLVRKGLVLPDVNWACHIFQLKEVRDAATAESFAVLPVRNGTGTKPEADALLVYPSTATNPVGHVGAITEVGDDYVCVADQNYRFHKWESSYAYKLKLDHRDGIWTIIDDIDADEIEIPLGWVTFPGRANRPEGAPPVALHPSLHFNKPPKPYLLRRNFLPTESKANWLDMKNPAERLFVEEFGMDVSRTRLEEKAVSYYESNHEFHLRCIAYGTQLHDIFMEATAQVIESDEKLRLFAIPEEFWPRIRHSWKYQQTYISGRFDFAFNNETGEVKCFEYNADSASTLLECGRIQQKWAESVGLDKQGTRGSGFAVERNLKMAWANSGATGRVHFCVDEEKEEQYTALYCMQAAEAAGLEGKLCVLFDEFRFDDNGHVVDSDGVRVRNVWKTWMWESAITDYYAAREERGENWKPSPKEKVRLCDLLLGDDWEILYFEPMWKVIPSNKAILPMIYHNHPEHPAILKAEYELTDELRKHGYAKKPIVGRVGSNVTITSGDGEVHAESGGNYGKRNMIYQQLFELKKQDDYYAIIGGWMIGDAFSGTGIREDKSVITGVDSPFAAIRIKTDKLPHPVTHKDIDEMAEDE
# [2] = test system: L. infantum amastigotes (WT and sKO); assay: Intracellular low molecular mass thiols, amastigotes in J774 macrophages; assay type: cell-based, Leishmania infantum; conditions: 1 µM, 24 h, vs non-treated control
# Procedure, shortened: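 J774 macrophages at 50% confluence were infected with stationary-phase L. infantum WT or single knockout promastigotes (1:40) for 2 h at room temperature, then 22 h at 37 °C. After washing, cells were treated or not with 1 µM test compound for 24 h. Thiols were reduced with NaBH4, labelled with monobromobimane, then separated by C18 HPLC against standards. Non-infected macrophage GSH was subtracted, and values are fold-change versus non-treated. At least duplicates; t-test.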
# LiTryS [3] = target: T1, LiTryS; assay: Kinetic assays for LiTryS; assay type: biochemical; conditions: double reciprocal plots
# Procedure, shortened: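 LiTryS in 100 mM HEPES pH 7.4, 10 mM MgSO4, 0.5 mM EDTA, 5 mM DTT at 28 °C. Enzyme-started, linear 15 min, colorimetric stop, A650 after 20 min. Variable GSH 100–3 µM (SP 13 mM, ATP 200 µM); ATP 200–6 µM (SP 13 mM, GSH 250 µM); SP 13–0.41 mM or GSP 250–7.8 µM (ATP 200 µM, GSH 250 µM).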
# TbTryS = target: T2, TbTryS (Trypanosoma brucei brucei, UniProt Q8IEX1); assay: TryS activity end-point assay; assay type: biochemical; conditions: IC50 value, TbTryS, ± 2σ; ~30 assumed for 50 ± 5% inhibition at 30 µM
# T2 sequence (Q8IEX1 1-627): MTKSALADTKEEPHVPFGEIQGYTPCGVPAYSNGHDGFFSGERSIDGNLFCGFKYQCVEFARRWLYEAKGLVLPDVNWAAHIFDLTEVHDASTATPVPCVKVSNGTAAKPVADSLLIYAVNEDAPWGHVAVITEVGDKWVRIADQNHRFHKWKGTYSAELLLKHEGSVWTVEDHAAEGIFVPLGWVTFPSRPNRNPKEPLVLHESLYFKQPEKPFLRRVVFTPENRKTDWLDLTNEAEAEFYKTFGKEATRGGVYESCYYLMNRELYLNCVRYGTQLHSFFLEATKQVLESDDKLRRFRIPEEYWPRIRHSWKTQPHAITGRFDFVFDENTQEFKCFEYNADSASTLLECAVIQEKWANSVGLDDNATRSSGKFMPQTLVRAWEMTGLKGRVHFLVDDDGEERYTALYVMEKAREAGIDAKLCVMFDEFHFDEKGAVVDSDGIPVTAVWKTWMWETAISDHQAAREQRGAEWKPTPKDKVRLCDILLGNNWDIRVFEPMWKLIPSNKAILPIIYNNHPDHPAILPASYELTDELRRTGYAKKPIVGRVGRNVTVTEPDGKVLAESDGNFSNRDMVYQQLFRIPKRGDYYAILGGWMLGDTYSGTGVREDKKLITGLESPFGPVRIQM
# Procedure, shortened: (§1)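 Recombinant TryS end-point assay in 100 mM HEPES pH 7.4 with 5 mM DTT, 10 mM MgSO4 and 0.5 mM EDTA. ATP was 150 µM and spermidine 2 mM. GSH was 0.25 mM for LiTryS, 0.05 mM for TbTryS and 0.57 mM for TcTryS. Enzyme started the reaction and BIOMOL Green stopped it after 15 min. A650 was read after 20 min at room temperature. Values were corrected with no-enzyme blanks and for compound interference with phosphate. At least quadruplicates; IC50 is given ± 2σn-1.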
# [4] = target: T3, LiTryS (Leishmania infantum trypanothione synthetase) (Leishmania infantum, UniProt A4I2Z3); assay: TryS activity end-point assay; assay type: biochemical; conditions: IC50 value, LiTryS, ± 2σ; ∼30 assumed for 50 ± 5% inhibition at 30 µM
# T3 sequence (A4I2Z3 1-652): T1 sequence (A4I2Z3 1-652)
# Procedure, shortened: as §1
# [5] = test system: L. infantum promastigotes (WT and TryS sKO); assay: Intracellular low molecular mass thiols, promastigotes; assay type: cell-based, Leishmania infantum; conditions: 7 µM, 24 h
# Procedure, shortened: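 L. infantum promastigotes (MHOM MA67I7MAP263, WT or TryS single knockout) were seeded at 5 × 10^5/mL in RPMI at 28 °C with 7 µM test compound or 1% DMSO for 24 h. Thiols were reduced with 70 mM NaBH4 in 40 mM HEPES pH 8.0, labelled with 2 mM monobromobimane (70 °C, 3 min) and acid-extracted. They were separated by C18 HPLC against GSH/T(SH)2 standards (2.5–75 nmol), and peak areas are given as % of untreated WT. At least duplicates; unpaired t-test.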
# [6] = test system: L. braziliensis amastigotes; assay: Macrophage infection assay, L. braziliensis amastigotes; assay type: cell-based, Leishmania braziliensis
# Procedure, shortened: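 J774 macrophages were plated on coverslips at 1 × 10^5 cells/mL in DMEM with 1% FBS. They were infected with stationary-phase L. braziliensis promastigotes (MHOM/BR/01/BA788; 1:20) for 2 h at room temperature, then 22 h at 35 °C. After washing, cells got test compound (5 or 10 µM, or 10–0.01 µM) in 1% DMSO for 24 h at 37 °C and 5% CO2. Cells were EtOH-fixed and DAPI-stained, and 100–200 macrophages were imaged. % infected cells is relative to DMSO.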
# L. infantum amastigotes = assay: Macrophage infection assay, L. infantum amastigotes; assay type: cell-based, Leishmania infantum; conditions: selectivity index, macrophage CC50 and amastigote EC50
# Procedure, shortened: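 J774 macrophages on coverslips (1 × 10^5 cells/mL, DMEM with 1% FBS) were infected with stationary-phase L. infantum promastigotes (1:20) for 2 h at room temperature, then 22 h at 37 °C. After washing, test compound (10–0.01 µM, up to seven concentrations, at least duplicates, 1% DMSO) was added for 24 h at 37 °C. DAPI-stained infected cells were counted by microscopy relative to DMSO. EC50 came from a four-parameter sigmoid fit.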
# [7] = test system: Mouse macrophages from the cell line J774; assay: Cytotoxicity assay; assay type: cell-based; conditions: read-out: CC50, macrophages; 24 h, non-infected J774
# Procedure, shortened: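 J774 mouse macrophages were grown in DMEM with 10% FBS and penicillin/streptomycin at 37 °C in humidified 5% CO2. Cells were seeded at 6 × 10^4 cells/mL and exposed the next day for 24 h to test compound at 100 to 0.001 µM (200 µM for one compound). The WST-1 signal was read at A450. % cytotoxicity was calculated against DMSO-treated and untreated cells, and CC50 is given ± σn–1.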
Inhibition mode with respect to ATP and GSH (LiTryS [3]; ATP or GSH variable),Inhibition mode with respect to SP and GSP (LiTryS [3]; SP or GSP variable),IC50 (TbTryS),IC50 [4],SMILES,Ki (LiTryS [1]),"GSH accumulation, WT amastigotes [2]","GSH accumulation, sKO amastigotes [2]","T(SH)2 depletion, WT amastigotes [2]","T(SH)2 depletion, sKO amastigotes [2]","T(SH)2 decrease, WT promastigotes ([5]; WT cells)","T(SH)2 content, sKO promastigotes ([5]; sKO cells, detection limit 0.5 nmol T(SH)2/100 million cells)","% infection by L. braziliensis at 5 µM ([6]; 5 µM, 24 h, relative to infected non-treated macrophages)","SI, L. braziliensis amastigotes ([6]; selectivity index, macrophage CC50 and amastigote EC50)","SI, L. infantum amastigotes (L. infantum amastigotes)",CC50 [7]
–,–,–,–,Nc1ncnc2c1ncn2[C@@H]1O[C@H](COP(=O)(O)OP(=O)(O)O)[C@@H](O)[C@H]1O [ADP],90 µM,–,–,–,–,–,–,–,–,–,–
uncompetitive inhibition,competitive inhibition,~30 µM,0.3 µM,Cl.O=C(CN1C(=O)Cc2c([nH]c3ccc(Br)cc23)-c2ccc(Cl)cc21)N1CCNCC1 [Compound 20],–,16 fold,10 fold,about 40%,~82%,88%,undetectable,15% and 15 ± 1 at 5 µM %,≥ 21,9,8.1 ± 0.1 µM
